Key:
[1] = target: Kappa-type opioid receptor (Homo sapiens, UniProt P41145); experiment: Inhibition of kappa opioid receptor
[2] = Inhibition of cytochrome P450; assay type: ADME
[3] = target: Sodium-dependent noradrenaline transporter (Homo sapiens, UniProt P23975); experiment: Inhibition of NET
[4] = target: T1, 5-hydroxytryptamine receptor 2C (Homo sapiens, UniProt P28335); experiment: Inhibition of 5HT2C (receptor)
T1 sequence (P28335 whole entry): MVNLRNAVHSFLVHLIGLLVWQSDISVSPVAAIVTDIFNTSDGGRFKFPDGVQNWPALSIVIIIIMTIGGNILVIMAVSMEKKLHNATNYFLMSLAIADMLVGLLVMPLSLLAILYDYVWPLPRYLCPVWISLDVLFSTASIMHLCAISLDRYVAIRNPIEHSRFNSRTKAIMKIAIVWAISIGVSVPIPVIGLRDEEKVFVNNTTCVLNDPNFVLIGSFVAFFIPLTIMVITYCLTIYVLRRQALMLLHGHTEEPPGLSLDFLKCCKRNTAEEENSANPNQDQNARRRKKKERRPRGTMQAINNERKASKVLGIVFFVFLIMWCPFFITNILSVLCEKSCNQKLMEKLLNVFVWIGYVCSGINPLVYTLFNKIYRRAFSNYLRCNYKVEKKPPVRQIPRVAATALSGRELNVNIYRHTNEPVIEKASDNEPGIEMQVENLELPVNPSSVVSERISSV

[5] = Mean residence time in rat at 2 mg/kg, iv; assay type: ADME, organism-based; set-up: dose 2 mg/kg, route intravenous; settings: in vivo
Method in brief: (§1)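 Rats dosed iv at 2.0 mg/kg for clearance, MRT and Vdss. Oral dosing at 0.5 mg/kg for bioavailability (F).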

[6] = target: Growth hormone secretagogue receptor type 1 (Rattus norvegicus) (UniProt O08725); experiment: Agonist activity at rat GHSR expressed in CHO cells assessed as increase in ghrelin-induced [3H]IP accumulation at 10 uM after 1 hr by scintillation counting relative to ghrelin; assay type: functional, cell-based
Method in brief: (§2)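 CHO cells stably expressing human or rat GHSR labelled 12 h with 3H-inositol (1 µCi/mL in DMEM), then exposed to ghrelin or compound at 37 °C for 1.0 h. Lysis with 20 mM formic acid, 4 °C, 4 h. Extract taken onto SPA beads, 12 h in the dark, then radioactivity counted. IP accumulation expressed as % of maximal ghrelin response at 10, 1.0 and 0.1 µM.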

[7] = target: T2, Alpha-2A adrenergic receptor (Homo sapiens, UniProt P08913); experiment: Inhibition of alpha2A adrenergic receptor
T2 sequence (P08913 whole entry): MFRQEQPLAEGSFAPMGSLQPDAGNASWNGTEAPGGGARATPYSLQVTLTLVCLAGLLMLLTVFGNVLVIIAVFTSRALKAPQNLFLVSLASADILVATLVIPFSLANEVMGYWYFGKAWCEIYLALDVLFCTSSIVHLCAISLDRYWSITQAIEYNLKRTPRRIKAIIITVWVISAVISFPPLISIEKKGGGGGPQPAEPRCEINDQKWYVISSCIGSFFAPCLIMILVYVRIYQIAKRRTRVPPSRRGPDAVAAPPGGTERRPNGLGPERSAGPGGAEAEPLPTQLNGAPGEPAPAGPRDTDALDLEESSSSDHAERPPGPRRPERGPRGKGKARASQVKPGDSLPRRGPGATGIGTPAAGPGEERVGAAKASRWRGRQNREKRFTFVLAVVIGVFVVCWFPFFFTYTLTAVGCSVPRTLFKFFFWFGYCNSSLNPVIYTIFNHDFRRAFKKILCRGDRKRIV

[8] = Oral bioavailability in rat at 0.5 mg/kg; assay type: ADME, organism-based; settings: in vivo; method in brief: as §1
[9] = target: Sodium-dependent dopamine transporter (Homo sapiens, UniProt Q01959); experiment: Inhibition of DAT
[10] = target: Sodium-dependent serotonin transporter (Homo sapiens, UniProt P31645); experiment: Inhibition of SERT
[11] = target: Growth hormone secretagogue receptor type 1 (Rattus norvegicus) (UniProt O08725); experiment: Agonist activity at rat GHSR expressed in CHO cells assessed as increase in ghrelin-induced [3H]IP accumulation at 1 uM after 1 hr by scintillation counting relative to ghrelin; assay type: functional, cell-based; method in brief: as §2
[12] = target: Voltage-gated inwardly rectifying potassium channel KCNH2 (Homo sapiens, UniProt Q12809); experiment: Inhibition of human ERG
[13] = target: D(3) dopamine receptor (Homo sapiens, UniProt P35462); experiment: Inhibition of dopamine D3 receptor
[14] = Clearance in rat at 2 mg/kg, iv; assay type: ADME, organism-based; set-up: dose 2 mg/kg, route intravenous; settings: in vivo; method in brief: as §1
[15] = target: T3, Growth hormone secretagogue receptor type 1 (Homo sapiens, UniProt Q92847); experiment: Antagonist activity at human GHSR expressed in CHOK1 cells assessed as inhibition of ghrelin-induced intracellular calcium flux by aequorin flash luminescence assay; assay type: functional, cell-based, CHO-K1
Method in brief: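 Aequorin flash luminescence in CHO-K1 cells stably co-expressing human ghrelin receptor and aequorin. […] IC50 values are means of three determinations.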

[16] = target: Growth hormone secretagogue receptor type 1 (Rattus norvegicus) (UniProt O08725); experiment: Agonist activity at rat GHSR expressed in CHO cells assessed as increase in ghrelin-induced [3H]IP accumulation at 0.1 uM after 1 hr by scintillation counting relative to ghrelin; assay type: functional, cell-based; method in brief: as §2
[17] = Volume of distribution at steady state in rat at 2 mg/kg, iv; assay type: ADME, organism-based; set-up: dose 2 mg/kg, route intravenous; settings: in vivo, read-out: Vdss
[18] = target: T3, Growth hormone secretagogue receptor type 1; experiment: Agonist activity at human GHSR expressed in CHO cells assessed as increase in ghrelin-induced [3H]IP accumulation at 1 uM after 1 hr by scintillation counting relative to ghrelin; assay type: functional, cell-based; method in brief: as §2
[19] = target: T3, Growth hormone secretagogue receptor type 1; experiment: Agonist activity at human GHSR expressed in CHO cells assessed as increase in ghrelin-induced [3H]IP accumulation at 10 uM after 1 hr by scintillation counting relative to ghrelin; assay type: functional, cell-based; method in brief: as §2
[20] = target: Mu-type opioid receptor (Homo sapiens, UniProt P35372); experiment: Inhibition of mu opioid receptor
[21] = target: Growth hormone secretagogue receptor type 1 (Rattus norvegicus, UniProt O08725); experiment: (§3) Inhibition of rat GHSR expressed in CHOK1 cells assessed as inhibition of ghrelin-induced intracellular calcium flux by aequorin flash luminescence assay; assay type: functional, cell-based, CHO-K1
[22] = Induction of growth hormone release from Sprague-Dawley rat pituitary cells at 1 uM after 20 mins by RIA assay relative to ghrelin; assay type: functional, Pituitary gland cell
Method in brief: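 Pituitary cells from 6–8-week-old male SD rats plated on poly-D-lysine and cultured 3 days at 37 °C. Washed with DMEM assay buffer (20 mM Hepes, 0.3% BSA) and held 5 min at 37 °C. Treated with rat ghrelin or compound for 20 min, then GH release measured as % of maximal ghrelin response. Means of three determinations.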

[23] = target: T3, Growth hormone secretagogue receptor type 1; experiment: Agonist activity at human GHSR expressed in CHO cells assessed as increase in ghrelin-induced [3H]IP accumulation at 0.1 uM after 1 hr by scintillation counting relative to ghrelin; assay type: functional, cell-based; method in brief: as §2
[24] = target: 5-hydroxytryptamine receptor 2A (Homo sapiens, UniProt P28223); experiment: Inhibition of 5HT2A (receptor)
[25] = Ratio of brain AUC to plasma AUC in FVB mouse; assay type: ADME, cell-free; settings: brain and plasma
[26] = target: Histamine H2 receptor (Homo sapiens, UniProt P25021); experiment: Inhibition of histamine H2 receptor
[27] = target: Muscarinic acetylcholine receptor M3 (Homo sapiens, UniProt P20309); experiment: Inhibition of muscarinic M3 receptor
[28] = target: D(2) dopamine receptor (Homo sapiens, UniProt P14416); experiment: Inhibition of dopamine D2 receptor
[29] = target: Growth hormone secretagogue receptor type 1 (Rattus norvegicus) (UniProt O08725); experiment: as §3; assay type: functional, cell-based; settings: CHO-K1
[30] = Ratio of brain AUC to plasma AUC in mdr1a knockout mouse; assay type: ADME, cell-free; settings: brain and plasma
[31] = Metabolic stability in human liver microsomes assessed as compound remaining at 1 uM after 30 mins; assay type: ADME, Microsome; settings: read-out: Stability
Method in brief: (§4)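 Compound incubated at 1.0 µM initial concentration with rat or human liver microsomes for 30 min. Percentage of compound remaining determined.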

[32] = test system: MDCK; experiment: Ratio of apparent permeability from basolateral to apical over apical to basolateral side of MDCK cells expressing human MDR1; settings: dog
[33] = Clearance in mouse at 0.5 mg/kg, iv; assay type: ADME, organism-based; set-up: dose 0.5 mg/kg, route intravenous; settings: in vivo
Method in brief: (§5)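 Mice dosed intravenously at 0.5 mg/kg. Clearance, MRT and Vdss derived from plasma pharmacokinetics.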

[34] = Mean residence time in mouse at 0.5 mg/kg, iv; assay type: ADME, organism-based; set-up: dose 0.5 mg/kg, route intravenous; settings: in vivo; method in brief: as §5
[35] = Inhibition of rat ghrelin-stimulated growth hormone release from Sprague-Dawley rat pituitary cells pretreated for 10 mins before rat ghrelin challenge measured after 20 mins by RIA assay; assay type: functional, cell-based; settings: Pituitary gland cell
Method in brief: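 Primary pituitary cells from 6–8-week-old male SD rats cultured 3 days at 37 °C, then washed in DMEM/20 mM Hepes/0.3% BSA buffer. Compound pretreatment for 10 min, then co-incubation with rat ghrelin (0.2 µM) plus compound for another 20 min. GH release measured and IC50 derived. Means of three determinations.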

[36] = Volume of distribution at steady state in mouse at 0.5 mg/kg, iv; assay type: ADME, organism-based; set-up: dose 0.5 mg/kg, route intravenous; settings: in vivo, read-out: Vdss; method in brief: as §5
[37] = Metabolic stability in rat liver microsomes assessed as compound remaining at 1 uM after 30 mins; assay type: ADME, Microsome; settings: read-out: Stability; method in brief: as §4
[38] = Fraction unbound in rat plasma; assay type: ADME, cell-free
[39] = Fraction unbound in mouse plasma; assay type: ADME, cell-free

Growth hormone secretagogue receptor type 1 (Rattus norvegicus), sequence (O08725 whole entry): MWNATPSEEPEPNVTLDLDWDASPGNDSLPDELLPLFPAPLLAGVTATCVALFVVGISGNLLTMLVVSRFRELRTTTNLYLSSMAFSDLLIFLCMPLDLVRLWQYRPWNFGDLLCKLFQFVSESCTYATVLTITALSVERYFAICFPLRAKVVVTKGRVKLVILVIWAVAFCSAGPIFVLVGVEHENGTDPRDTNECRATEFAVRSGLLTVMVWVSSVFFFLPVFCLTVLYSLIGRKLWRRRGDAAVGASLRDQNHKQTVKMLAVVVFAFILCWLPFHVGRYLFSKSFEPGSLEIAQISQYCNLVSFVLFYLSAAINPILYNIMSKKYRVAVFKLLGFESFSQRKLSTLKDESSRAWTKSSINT
Sodium-dependent noradrenaline transporter, sequence (P23975 whole entry): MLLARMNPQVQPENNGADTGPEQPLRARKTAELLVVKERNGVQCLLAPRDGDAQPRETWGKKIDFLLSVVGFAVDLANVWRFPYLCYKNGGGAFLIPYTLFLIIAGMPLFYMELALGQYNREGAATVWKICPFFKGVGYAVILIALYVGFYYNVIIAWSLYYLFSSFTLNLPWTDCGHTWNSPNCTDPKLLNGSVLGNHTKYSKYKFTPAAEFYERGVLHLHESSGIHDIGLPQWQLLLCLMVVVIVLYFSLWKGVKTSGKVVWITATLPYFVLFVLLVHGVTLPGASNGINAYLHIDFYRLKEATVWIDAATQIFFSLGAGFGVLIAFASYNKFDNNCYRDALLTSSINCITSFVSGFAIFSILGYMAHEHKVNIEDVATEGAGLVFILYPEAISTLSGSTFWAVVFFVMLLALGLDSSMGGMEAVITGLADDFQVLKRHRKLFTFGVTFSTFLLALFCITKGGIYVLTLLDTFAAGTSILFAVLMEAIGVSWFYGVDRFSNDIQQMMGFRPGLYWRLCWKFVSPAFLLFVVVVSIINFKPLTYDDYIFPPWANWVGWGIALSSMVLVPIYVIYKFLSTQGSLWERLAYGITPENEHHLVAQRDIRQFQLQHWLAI
Sodium-dependent dopamine transporter, sequence (Q01959 whole entry): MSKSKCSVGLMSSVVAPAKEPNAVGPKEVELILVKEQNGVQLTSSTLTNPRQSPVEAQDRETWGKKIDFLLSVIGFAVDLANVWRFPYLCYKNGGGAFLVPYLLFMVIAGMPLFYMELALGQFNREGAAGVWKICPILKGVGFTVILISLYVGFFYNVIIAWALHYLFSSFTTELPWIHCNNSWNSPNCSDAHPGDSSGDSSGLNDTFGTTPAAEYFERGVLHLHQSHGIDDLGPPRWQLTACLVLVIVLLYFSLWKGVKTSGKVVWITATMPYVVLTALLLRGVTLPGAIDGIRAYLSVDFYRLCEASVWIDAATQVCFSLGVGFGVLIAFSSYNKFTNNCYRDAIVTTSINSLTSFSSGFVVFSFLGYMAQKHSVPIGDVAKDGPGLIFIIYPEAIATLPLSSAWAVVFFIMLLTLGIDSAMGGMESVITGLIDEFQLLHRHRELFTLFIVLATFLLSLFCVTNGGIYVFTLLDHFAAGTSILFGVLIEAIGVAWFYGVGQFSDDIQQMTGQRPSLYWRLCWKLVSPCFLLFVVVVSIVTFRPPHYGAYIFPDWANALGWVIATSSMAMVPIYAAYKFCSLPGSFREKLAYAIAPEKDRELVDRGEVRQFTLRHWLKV
Sodium-dependent serotonin transporter, sequence (P31645 whole entry): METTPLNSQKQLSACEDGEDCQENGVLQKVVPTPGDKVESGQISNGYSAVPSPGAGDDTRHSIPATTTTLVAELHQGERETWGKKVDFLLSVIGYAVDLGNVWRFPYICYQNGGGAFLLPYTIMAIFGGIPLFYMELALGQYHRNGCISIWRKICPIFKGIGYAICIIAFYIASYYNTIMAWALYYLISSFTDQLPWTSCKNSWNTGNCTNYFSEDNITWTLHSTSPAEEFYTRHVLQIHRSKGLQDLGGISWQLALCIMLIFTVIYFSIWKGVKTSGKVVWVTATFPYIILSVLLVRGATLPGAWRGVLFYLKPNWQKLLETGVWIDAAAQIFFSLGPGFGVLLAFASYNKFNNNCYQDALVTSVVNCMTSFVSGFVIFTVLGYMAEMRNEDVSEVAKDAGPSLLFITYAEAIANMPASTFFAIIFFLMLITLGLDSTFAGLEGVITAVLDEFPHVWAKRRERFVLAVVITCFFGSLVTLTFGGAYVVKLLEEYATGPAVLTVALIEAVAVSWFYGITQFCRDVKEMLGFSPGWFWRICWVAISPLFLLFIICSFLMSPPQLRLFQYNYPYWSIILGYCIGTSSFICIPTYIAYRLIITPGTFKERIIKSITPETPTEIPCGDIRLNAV
T3 sequence (Q92847 whole entry): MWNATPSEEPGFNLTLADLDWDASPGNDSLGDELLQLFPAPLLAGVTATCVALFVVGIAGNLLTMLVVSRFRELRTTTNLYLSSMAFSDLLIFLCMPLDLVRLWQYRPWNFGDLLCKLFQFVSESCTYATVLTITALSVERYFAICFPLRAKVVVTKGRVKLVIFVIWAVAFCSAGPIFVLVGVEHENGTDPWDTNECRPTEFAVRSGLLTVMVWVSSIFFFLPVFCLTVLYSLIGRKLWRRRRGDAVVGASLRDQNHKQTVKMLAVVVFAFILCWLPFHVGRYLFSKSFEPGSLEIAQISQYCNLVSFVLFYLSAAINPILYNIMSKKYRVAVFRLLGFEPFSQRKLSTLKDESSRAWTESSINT
D(2) dopamine receptor, sequence (P14416 whole entry): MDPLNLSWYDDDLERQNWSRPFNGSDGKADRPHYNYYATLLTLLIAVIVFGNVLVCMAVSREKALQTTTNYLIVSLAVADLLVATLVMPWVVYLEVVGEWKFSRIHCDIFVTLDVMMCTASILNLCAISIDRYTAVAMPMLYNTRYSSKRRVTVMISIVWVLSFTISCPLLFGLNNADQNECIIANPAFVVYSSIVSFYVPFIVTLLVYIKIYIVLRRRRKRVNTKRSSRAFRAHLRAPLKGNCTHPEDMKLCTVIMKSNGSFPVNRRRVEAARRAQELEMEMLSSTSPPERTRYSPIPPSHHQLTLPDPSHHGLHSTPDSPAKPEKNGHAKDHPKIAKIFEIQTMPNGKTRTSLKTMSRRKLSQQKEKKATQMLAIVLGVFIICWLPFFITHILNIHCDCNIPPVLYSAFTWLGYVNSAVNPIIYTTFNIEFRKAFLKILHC
D(3) dopamine receptor, sequence (P35462 whole entry): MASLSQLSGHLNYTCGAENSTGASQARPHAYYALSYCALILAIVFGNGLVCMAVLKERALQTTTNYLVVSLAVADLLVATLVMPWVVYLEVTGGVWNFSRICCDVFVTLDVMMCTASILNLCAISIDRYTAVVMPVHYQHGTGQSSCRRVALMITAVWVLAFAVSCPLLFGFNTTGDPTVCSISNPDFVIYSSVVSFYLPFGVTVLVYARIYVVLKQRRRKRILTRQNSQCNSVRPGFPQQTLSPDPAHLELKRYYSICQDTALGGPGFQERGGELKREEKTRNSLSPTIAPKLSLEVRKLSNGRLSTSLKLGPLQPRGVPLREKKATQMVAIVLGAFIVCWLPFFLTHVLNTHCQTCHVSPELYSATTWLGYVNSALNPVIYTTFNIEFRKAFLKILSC
Histamine H2 receptor, sequence (P25021 whole entry): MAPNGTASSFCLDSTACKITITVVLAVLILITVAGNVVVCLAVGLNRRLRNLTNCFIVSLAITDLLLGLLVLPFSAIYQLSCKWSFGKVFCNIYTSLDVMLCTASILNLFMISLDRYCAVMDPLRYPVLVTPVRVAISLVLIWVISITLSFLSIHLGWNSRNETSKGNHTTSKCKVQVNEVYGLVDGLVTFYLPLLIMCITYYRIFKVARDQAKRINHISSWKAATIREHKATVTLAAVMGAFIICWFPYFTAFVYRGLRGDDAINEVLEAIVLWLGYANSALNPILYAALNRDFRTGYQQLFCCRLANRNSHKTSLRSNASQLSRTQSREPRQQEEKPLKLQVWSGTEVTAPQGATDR
Kappa-type opioid receptor, sequence (P41145 whole entry): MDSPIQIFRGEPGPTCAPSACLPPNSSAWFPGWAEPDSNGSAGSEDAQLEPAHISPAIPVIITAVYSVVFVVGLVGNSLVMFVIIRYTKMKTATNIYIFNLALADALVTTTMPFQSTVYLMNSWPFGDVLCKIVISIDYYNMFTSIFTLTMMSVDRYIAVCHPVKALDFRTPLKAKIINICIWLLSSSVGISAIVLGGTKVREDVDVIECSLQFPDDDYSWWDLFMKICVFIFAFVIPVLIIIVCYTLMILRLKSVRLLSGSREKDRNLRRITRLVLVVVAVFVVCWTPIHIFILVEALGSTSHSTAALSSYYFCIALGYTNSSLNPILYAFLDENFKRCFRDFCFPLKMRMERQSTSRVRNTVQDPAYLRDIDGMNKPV
Muscarinic acetylcholine receptor M3, sequence (P20309 whole entry): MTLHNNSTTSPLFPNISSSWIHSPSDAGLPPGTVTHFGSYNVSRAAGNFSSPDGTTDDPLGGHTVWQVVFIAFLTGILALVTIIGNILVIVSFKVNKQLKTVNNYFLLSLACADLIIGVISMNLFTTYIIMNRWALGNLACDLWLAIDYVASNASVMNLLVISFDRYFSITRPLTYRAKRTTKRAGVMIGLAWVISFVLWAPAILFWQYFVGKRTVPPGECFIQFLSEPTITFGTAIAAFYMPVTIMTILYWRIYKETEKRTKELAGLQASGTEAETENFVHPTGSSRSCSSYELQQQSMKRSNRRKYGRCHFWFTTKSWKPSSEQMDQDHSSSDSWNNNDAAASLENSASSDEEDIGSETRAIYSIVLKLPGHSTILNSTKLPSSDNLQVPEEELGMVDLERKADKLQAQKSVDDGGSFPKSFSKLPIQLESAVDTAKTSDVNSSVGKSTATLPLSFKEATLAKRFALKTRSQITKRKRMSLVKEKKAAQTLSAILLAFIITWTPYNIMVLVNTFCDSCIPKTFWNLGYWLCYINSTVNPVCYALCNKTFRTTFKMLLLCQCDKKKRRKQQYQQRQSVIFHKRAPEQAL
Growth hormone secretagogue receptor type 1 (Rattus norvegicus, UniProt O08725), sequence (O08725 whole entry): as the sequence (O08725 whole entry) above

| Structure (SMILES) | Ki [1] [µM] | Ki [3] [µM] | Ki [4] [µM] | Activity [6] [%] | Ki [7] [µM] | Ki [9] [µM] | Ki [10] [µM] | Ki [13] [µM] | IC50 [15] [µM] | Activity [19] [%] | Ki [20] [µM] | Activity [22] [%] | Ki [24] [µM] | Ki [26] [µM] | Ki [27] [µM] | Ki [28] [µM] | IC50 [29] [µM] | other results |
| --- | --- | --- | --- | --- | --- | --- | --- | --- | --- | --- | --- | --- | --- | --- | --- | --- | --- | --- |
| C[C@H]1CN(C(=O)c2ccc(-c3ccccc3F)cc2)CCN1C(=O)c1ccc2cc[nH]c2c1 | > 10 | > 10 | > 10 | 33 | > 10 | > 10 | > 10 | > 10 | 0.0091 | 33 | > 10 | 24 | > 10 | > 10 | > 10 | > 10 |  | IC50 [2]: > 10 µM; MRT [5]: 1.9 h; bioavailability [8]: 17%; Activity [11]: 42%; IC50 [12]: > 10 µM; clearance [14]: 35 mL/min/kg; Activity [16]: 41%; Vd [17]: 3.7 L/kg; Activity [18]: 31%; IC50 [21]: 0.002 µM; Activity [23]: 21%; Kp [25]: 0.26 |
| C[C@H]1CN(C(=O)c2ccc(-c3ccncc3F)cc2)CCN1C(=O)c1ccc2cc[nH]c2c1 |  |  |  | -2 |  |  |  |  | 0.031 |  |  |  |  |  |  |  | 0.049 |  |
| COc1cccc(-c2ccc(C(=O)N3CCN(C(=O)c4ccc5cc[nH]c5c4)[C@@H](C)C3)cc2)c1 | > 10 | > 10 | > 10 | 46 | > 10 | > 10 | > 10 | > 10 | 0.012 | 45 | > 10 | 40 | > 10 | > 10 | > 10 | > 10 |  |  |
| C[C@H]1CN(C(=O)c2ccc(-c3ccccc3C(F)(F)F)cc2)CCN1C(=O)c1ccc2cc[nH]c2c1 | > 10 | > 10 | > 10 | 28 | > 10 | > 10 | > 10 | > 10 | 0.0041 | 24 | > 10 | 21 | > 10 | > 10 | > 10 | > 10 |  |  |
| O=C(c1ccc(-c2ccccc2)cc1)N1CCN(C(=O)c2ccc3cc[nH]c3c2)CC1 | > 10 | > 10 | > 10 | 14 | > 10 | > 10 | > 10 | > 10 | 0.1 | 18 | > 10 |  | > 10 | > 10 | > 10 | > 10 |  | Activity [11]: 14%; Activity [16]: 24% |
| C[C@H]1CN(C(=O)c2ccc(-c3ccncc3)c(F)c2)CCN1C(=O)c1ccc2cc[nH]c2c1 |  |  |  | -16 |  |  |  |  | 0.0122 |  |  |  |  |  |  |  | 0.0103 | Kp [30]: 2.3; remaining at 0.5 h, 1 µM [31]: 87%; Ratio [32]: 1.7; clearance [33]: 32.7 mL/min/kg; MRT [34]: 0.7 h; IC50 [35]: 0.093 µM; Vd [36]: 1.4 L/kg; remaining at 0.5 h, 1 µM [37]: 78%; fraction unbound [38]: 0.04; fraction unbound [39]: 0.04; Kp [25]: 0.16 |
| Cc1ccccc1-c1ccc(C(=O)N2CCN(C(=O)c3ccc4cc[nH]c4c3)[C@@H](C)C2)cc1 | > 10 | > 10 | > 10 | 31 | > 10 | > 10 | > 10 | > 10 | 0.0029 | 32 | > 10 | 18 | > 10 | > 10 | > 10 | > 10 |  |  |
| C[C@H]1CN(C(=O)c2ccc(-c3ccncc3F)c(F)c2)CCN1C(=O)c1ccc2cc[nH]c2c1 |  |  |  | -1 |  |  |  |  | 0.042 |  |  |  |  |  |  |  | 0.045 |  |

Source: ChEMBL document CHEMBL1154934, “Identification of piperazine-bisamide GHSR antagonists for the treatment of obesity” (Bioorg Med Chem Lett, 2010)
